ChEMBL document CHEMBL4765441, “Design, synthesis and anti-cancer activity of pyrrole-imidazole polyamides through target-downregulation of c-kit gene expression” (Eur J Med Chem, 2020)
Active and inactive are the calls of the source. The calls are words filed in the database; no cut-off is given here.

What was measured:
SGC-7901 [1] = experiment: Induction of morphological changes in human SGC7901 cells assessed as appearance of round shaped cells at 7.5 uM incubated for 36 hrs by microscopic analysis; format: functional, cell-based
How it was run: (§1)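 Cells seeded at 2 × 10^5 per well and grown 24 h. Medium then replaced with compound-containing medium. After 36 h co-culture, morphology inspected by light microscopy.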

GISTT1 [2] = experiment: Down regulation of c-kit gene expression at translational level in human GIST-T1 cells at 5 uM; format: functional, cell-based
dsDNA = experiment: Binding affinity to 5'-AGGGGAGGCGAGGAGGGGCGTGGCCGG-3'/3'-TCCCCTCCGCTCCTCCCCGCACCGGCC-5' dsDNA (unknown origin) at 1:2 DNA:compound ratio by SYBR GOLD staining based EMSA; format: nucleic-acid assay; settings: Homo sapiens
How it was run: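 Target 27-bp c-kit promoter duplex, annealed at 95 °C, then incubated overnight with or without compound in pH 7.4 buffer (10 mM Tris-HCl, 10 mM KCl, 0.1 mM EDTA). Mixtures run on 16% native polyacrylamide gel at 150 V for 3 h. Gels stained with SYBR Gold for 30 min and imaged on a gel documentation system.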

Bel-7402 = experiment: Antiproliferative activity against human Bel-7402 cells assessed as reduction in cell viability incubated for 48 hrs by xCELLigence RTCA; format: functional, cell-based; settings: Bel-7402, 48 h
MKN-45 = experiment: Antiproliferative activity against human MKN-45 cells assessed as reduction in cell viability incubated for 48 hrs by xCELLigence RTCA; format: functional, cell-based; settings: MKN-45, 48 h
SGC-7901 [3] = experiment: Antiproliferative activity against human SGC7901 cells assessed as reduction in cell viability incubated for 48 hrs by xCELLigence RTCA; format: functional, cell-based; settings: SGC-7901, 48 h
A549 [4] = experiment: Antiproliferative activity against human A549 cells assessed as reduction in cell viability incubated for 48 hrs by xCELLigence RTCA; format: functional, cell-based; settings: A549, 48 h
GISTT1 [5] = experiment: Down regulation of c-kit gene expression at transcriptional level in human GIST-T1 cells; format: functional, cell-based
GISTT1 [6] = experiment: Antiproliferative activity against human GIST-T1 cells; format: functional, cell-based
SGC-7901 [7] = experiment: Inhibition of cell migration in human SGC7901 cells at 1.5 uM incubated for 48 hrs by inverted fluorescence microscope based scratch wound healing assay; format: functional
How it was run: (§2)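 20 × 10^4 cells per well grown to 80% confluence. Wound scratched with a pipette tip, washed twice with PBS and photographed under an inverted fluorescence microscope. Cells then held in serum-free medium with compound for 48 h. Migration measured as distance moved from the wound edge; mean ± SD, n = 3.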

A549 [8] = experiment: Inhibition of cell migration in human A549 cells at 1.5 uM incubated for 48 hrs by inverted fluorescence microscope based scratch wound healing assay; format: functional; how it was run: as §2
SGC-7901 [9] = experiment: Induction of morphological changes in human SGC7901 cells assessed as cell detachment at 7.5 uM incubated for 36 hrs by microscopic analysis; format: functional, cell-based; how it was run: as §1
SGC-7901 [10] = experiment: Induction of morphological changes in human SGC7901 cells assessed as apoptotic body formation at 7.5 uM incubated for 36 hrs by microscopic analysis; format: functional, cell-based; how it was run: as §1
A549 [11] = experiment: Induction of morphological changes in human A549 cells assessed as cell detachment at 15 uM incubated for 36 hrs by microscopic analysis; format: functional, cell-based; how it was run: as §1
A549 [12] = experiment: Induction of morphological changes in human A549 cells assessed as membrane bulge at 15 uM incubated for 36 hrs by microscopic analysis; format: functional, cell-based; how it was run: as §1
SGC-7901 [13] = experiment: Induction of apoptosis in human SGC7901 cells assessed as viable cells at 7.5 uM incubated for 36 hrs by Annexin V-FITC/propidium iodide staining-based flow cytometric analysis (reference value: 93.2 %); format: functional; settings: read-out: Activity
SGC-7901 [14] = experiment: Induction of apoptosis in human SGC7901 cells assessed as viable cells at 15 uM incubated for 36 hrs by Annexin V-FITC/propidium iodide staining-based flow cytometric analysis (reference value: 93.2 %); format: functional; settings: read-out: Activity
SGC-7901 [15] = experiment: Induction of apoptosis in human SGC7901 cells assessed as early apoptotic cells at 15 uM incubated for 36 hrs by Annexin V-FITC/propidium iodide staining-based flow cytometric analysis (reference value: 2.74 %); format: functional
SGC-7901 [16] = experiment: Induction of apoptosis in human SGC7901 cells assessed as late apoptotic cells at 15 uM incubated for 36 hrs by Annexin V-FITC/propidium iodide staining-based flow cytometric analysis (reference value: 3.69 %); format: functional
SGC-7901 [17] = experiment: Induction of apoptosis in human SGC7901 cells assessed as necrotic cells at 15 uM incubated for 36 hrs by Annexin V-FITC/propidium iodide staining-based flow cytometric analysis (reference value: 0.34 %); format: functional
A549 [18] = experiment: Induction of apoptosis in human A549 cells assessed as early apoptotic cells at 7.5 uM incubated for 36 hrs by Annexin V-FITC/propidium iodide staining-based flow cytometric analysis (reference value: 1.41 %); format: functional
A549 [19] = experiment: Induction of apoptosis in human A549 cells assessed as late apoptotic cells at 7.5 uM incubated for 36 hrs by Annexin V-FITC/propidium iodide staining-based flow cytometric analysis (reference value: 0.41 %); format: functional
A549 [20] = experiment: Induction of apoptosis in human A549 cells assessed as necrotic cells at 7.5 uM incubated for 36 hrs by Annexin V-FITC/propidium iodide staining-based flow cytometric analysis (reference value: 0.31 %); format: functional
A549 [21] = experiment: Induction of apoptosis in human A549 cells assessed as viable cells at 15 uM incubated for 36 hrs by Annexin V-FITC/propidium iodide staining-based flow cytometric analysis (reference value: 97.9 %); format: functional; settings: read-out: Activity
A549 [22] = experiment: Induction of apoptosis in human A549 cells assessed as late apoptotic cells at 15 uM incubated for 36 hrs by Annexin V-FITC/propidium iodide staining-based flow cytometric analysis (reference value: 0.41 %); format: functional
A549 [23] = experiment: Induction of apoptosis in human A549 cells assessed as necrotic cells at 15 uM incubated for 36 hrs by Annexin V-FITC/propidium iodide staining-based flow cytometric analysis (reference value: 0.31 %); format: functional
SGC-7901 [24] = experiment: Down regulation of c-kit gene expression in human SGC-7901 cells incubated for 36 hrs by Western blot analysis; format: functional, cell-based
How it was run: (§3)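 Cells exposed to compound for 36 h, then lysed in RIPA and protein measured by BCA. 30 units of total protein separated by 10% SDS-PAGE, transferred to PVDF and blocked with 5% BSA. Primary antibodies, with β-tubulin as reference, at 4 °C; secondary 2 h; ECL detection. Bands quantified by densitometry, mean ± SD, n = 3.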

A549 [25] = experiment: Down regulation of c-kit gene expression in human A549 cells incubated for 36 hrs by Western blot analysis; format: functional, cell-based; how it was run: as §3
SGC-7901 [26] = experiment: Down regulation of c-kit mRNA expression in human SGC-7901 cells at 7.5 uM incubated for 36 hrs by Western blot analysis; format: functional, cell-based; settings: in the assay text read “RT-PCR analysis” for “Western blot analysis”
How it was run: (§4)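 Cells treated for 36 h. Total RNA quantified by Nanodrop and checked on 1.5% agarose with ethidium bromide. 400 ng RNA per one-step RT-PCR with c-kit-specific primers; reverse transcription 30 min at 50 °C, then 2 min at 94 °C. Normalized to β-actin; semi-quantitative.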

A549 [27] = experiment: Down regulation of c-kit mRNA expression in human A549 cells at 7.5 uM incubated for 36 hrs by Western blot analysis; format: functional, cell-based; settings: in the assay text read “RT-PCR analysis” for “Western blot analysis”; how it was run: as §4

## CC(=O)Nc1cn(C)c(C(=O)Nc2cn(C)c(C(=O)Nc3cc(C(=O)Nc4cn(C)c(C(=O)NCCC(=O)Nc5cn(C)c(C(=O)Nc6cn(C)c(C(=O)NCC[C@@H](N)C(=O)Nc7cc(C(=O)Nc8cc(C(=O)NC[C@@H](O)CC(=O)Nc9cc(C(=O)Nc%10cn(C)c(C(=O)Nc%11cc(C(=O)Nc%12cc(C(=O)NCCC(=O)NCCCN(C)C)n(C)c%12)n(C)c%11)n%10)n(C)c9)n(C)c8)n(C)c7)n6)n5)n4)n(C)c3)n2)n1.Cl.Cl
SGC-7901 [1]
  Activity: Active
GISTT1 [2]
  Activity: Active
dsDNA
  Activity: Active
Bel-7402
  IC50: 11.2 µM
MKN-45
  IC50: 7.41 µM
SGC-7901 [3]
  IC50: 2.96 µM
A549 [4]
  IC50: 5.97 µM
GISTT1 [5]
  Activity: Active
GISTT1 [6]
  Activity: Active
SGC-7901 [7]
  inhibition at 1.5 µM: 85.7%
A549 [8]
  inhibition at 1.5 µM: 83.8%
SGC-7901 [9]
  Activity: Active
SGC-7901 [10]
  Activity: Active
A549 [11]
  Activity: Active
A549 [12]
  Activity: Active
SGC-7901 [13]
  viability at 7.5 µM: 56.4%
SGC-7901 [14]
  viability at 15 µM: 43.6%
SGC-7901 [15]
  Activity: 41.7%
SGC-7901 [16]
  Activity: 12.8%
SGC-7901 [17]
  Activity: 1.83%
A549 [18]
  Activity: 22.7%
A549 [19]
  Activity: 14.1%
A549 [20]
  Activity: 2.76%
A549 [21]
  viability at 15 µM: 51.4%
A549 [22]
  Activity: 19.6%
A549 [23]
  Activity: 0.12%
SGC-7901 [24]
  Activity: Dose-dependent effect
A549 [25]
  Activity: Dose-dependent effect
SGC-7901 [26]
  Activity: Active
A549 [27]
  Activity: Active
